Screens deposited in PubChem BioAssay by several laboratories.
Hits are enriched below; roughly 1.2% of the tested compounds scored in any of these assays.
FN deposit inh: fibronectin deposition inhibition | AH1F fibroblasts, Alexa488-fibronectin deposition fluorescence, overnight | inhibition, % at 12.6 µM | 350,000 tested, 0.086% active;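 active = mean inhibition across replicates of 30% or more, regardless of how many single replicates reach that level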
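Assay system: AH1F fibroblast monolayer, labelled fibronectin deposition. Amount: 10000 cells per well. Also added: labelled fibronectin 24 nM. Compound: single-point pinned compound. Incubation: cell attachment 1 h, compound and FN exposure overnight. Detection: fluorescence after three HBSS washes, excitation 485 nm, emission 525 nm. Read-out: inhibition of fibronectin deposition signal.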
ABHD5 PLIN5 PPI: blocks binding of human ABHD5 to perilipin-5; 360,000 tested, 0.78% active; AID 602281; Q00G26+Q8WTS1; Split G. princeps luciferase complementation, luminescence, 4 h; inhibition, % at 4 µM;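 active = inhibition above the mean inhibition across every tested compound plus 3 SD, cut at about 22% in these data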
Target sequence (Q00G26 whole entry, looked up): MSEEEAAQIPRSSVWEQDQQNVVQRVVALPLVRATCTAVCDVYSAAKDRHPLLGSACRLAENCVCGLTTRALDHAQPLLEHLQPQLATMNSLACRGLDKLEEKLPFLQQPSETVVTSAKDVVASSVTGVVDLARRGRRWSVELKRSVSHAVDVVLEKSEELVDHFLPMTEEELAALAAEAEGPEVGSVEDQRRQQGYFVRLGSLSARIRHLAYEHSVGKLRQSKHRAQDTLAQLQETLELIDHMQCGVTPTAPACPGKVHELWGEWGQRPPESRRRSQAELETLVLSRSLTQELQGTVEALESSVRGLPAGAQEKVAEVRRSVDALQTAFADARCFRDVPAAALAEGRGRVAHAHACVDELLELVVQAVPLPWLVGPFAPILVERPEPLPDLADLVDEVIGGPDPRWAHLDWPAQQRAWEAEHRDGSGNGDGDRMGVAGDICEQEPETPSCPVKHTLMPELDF
Target sequence (Q8WTS1 whole entry, looked up): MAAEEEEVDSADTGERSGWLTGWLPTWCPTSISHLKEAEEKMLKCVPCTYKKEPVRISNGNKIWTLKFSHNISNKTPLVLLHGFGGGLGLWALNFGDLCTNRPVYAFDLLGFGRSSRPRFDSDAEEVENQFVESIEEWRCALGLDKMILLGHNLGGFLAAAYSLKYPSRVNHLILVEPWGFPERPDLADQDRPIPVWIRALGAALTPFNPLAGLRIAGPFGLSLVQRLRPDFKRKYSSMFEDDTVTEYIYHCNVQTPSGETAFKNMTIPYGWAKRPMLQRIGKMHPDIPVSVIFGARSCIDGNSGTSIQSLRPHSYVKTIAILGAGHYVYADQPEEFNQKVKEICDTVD
APOBEC3A inh: inhibitors of human APOBEC3A DNA deaminase; P31941; recombinant A3A, FAM/TAMRA ssDNA deamination fluorescence; inhibition, % at 20 µM; 330,000 tested, 0.41% active;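 active = at least 40% inhibition at 20 µM here, with at most 30% in a related deaminase screen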
A3G deaminase: APOBEC3G (human) deaminase inhibition; 330,000 tested, 0.28% active; Q9HC16; recombinant A3G, ssDNA deamination FAM/TAMRA fluorescence; inhibition, % at 20 µM; AID 493012;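 active = inhibition of at least 40% at 20 µM, with no more than 30% in the related APOBEC3A deaminase screen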
APOBEC3A confirm: confirmation of human APOBEC3A DNA deaminase inhibitors; shares compounds with APOBEC3A inh; recombinant A3A, ssDNA deaminase UDG fluorescence assay; inhibition, % at 20 µM; 1,400 tested, 63% active; AID 493151;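 active = inhibition reaching a set limit, 80% of the first screen's cutoff, at 20 µM in any replicate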
UDG A3A counter: counter-screen for APOBEC3A inhibitors: UDG; shares compounds with APOBEC3A inh; UDG counterscreen, FAM/TAMRA uracil oligo fluorescence; inhibition, % at 20 µM; 1,000 tested, under 10 active; call rule not given here
Large screens that a line does not name were inactive (follow-up assays come after a bar, where shown).

O=C(C[C@H]1C[C@H](C(=O)N2CCCCC2)[C@@]2(CCc3ccccc3)c3[nH]c4cc(-c5ccco5)ccc4c3CCN2C1=O)NCc1cccc(C(F)(F)F)c1	none
CCCN1C[C@H](C)[C@@H](OC)CN(C)C(=O)c2cc(NC(=O)NC3CCCC3)ccc2OC[C@H]1C	none (no result: ABHD5 PLIN5 PPI, APOBEC3A inh, A3G deaminase)
CS(=O)(=O)NCCn1ccc2ccccc21	none
CCN(C(=O)Cn1c(=O)oc2ccccc21)c1cccc(C)c1	APOBEC3A inh 100 | APOBEC3A confirm inactive
N#Cc1c(SCC(=O)Nc2nc3ccc(Br)cc3s2)sc2c(O)cc(=O)[nH]c12	APOBEC3A inh 42.5 | APOBEC3A confirm 39.3 | UDG A3A counter inactive
C=CCNC(=O)C12CC3(C)CC(C)(CC(C)(C3)C1)C2	none (no result: FN deposit inh)
C=CCn1c(SCc2nc3sc(C(=O)O)c(C)c3c(=O)[nH]2)nnc1-c1ccc(C(C)(C)C)cc1	APOBEC3A inh 40.1 | APOBEC3A confirm inactive | UDG A3A counter inactive
C/C=C/c1ccc([C@@H]2[C@@H](CO)N(Cc3nccs3)C23CN(CC2CCCC2)C3)cc1	none (no result: ABHD5 PLIN5 PPI, APOBEC3A inh, A3G deaminase)
CCCC(=O)Nc1ccc2c(c1)C(=O)N(C)[C@@H]1CC[C@H](CC(=O)NCCc3ccccc3)O[C@H]1CO2	none (no result: ABHD5 PLIN5 PPI, APOBEC3A inh, A3G deaminase)
COc1ccc(S(=O)(=O)N2CC3(CN(C(=O)c4cccnc4)[C@@H](CO)c4c3c3ccc(OC)cc3n4C)C2)cc1	none (no result: ABHD5 PLIN5 PPI, APOBEC3A inh, A3G deaminase)
C[C@H]1CN([C@@H](C)CO)C(=O)CCCn2nncc2CO[C@@H]1CN(C)S(=O)(=O)c1ccc(Oc2ccccc2)cc1	none (no result: ABHD5 PLIN5 PPI, APOBEC3A inh, A3G deaminase)
C[C@H](CO)N1C[C@H](C)[C@@H](CN(C)S(=O)(=O)c2ccc(F)cc2)OCc2ccccc2-c2ccccc2C1=O	none (no result: ABHD5 PLIN5 PPI, APOBEC3A inh, A3G deaminase)
CN1c2ccc(-c3ccccc3)cc2[C@H]2[C@H](CCN2C(=O)CC2CC2)[C@H]1CO	none (no result: ABHD5 PLIN5 PPI, APOBEC3A inh, A3G deaminase)
CCCN1C[C@H](C)[C@@H](OC)CN(C)C(=O)c2cc(NC(=O)COC)ccc2OC[C@H]1C	none (no result: ABHD5 PLIN5 PPI, APOBEC3A inh, A3G deaminase)
CN(C)c1cccc(NC2=CC(=[N+]3CCOCC3)CC(C)(C)C2)c1	APOBEC3A inh 41 | APOBEC3A confirm inactive
Cc1c(C(=O)OCc2ccccc2)[nH]c2c1C(=O)CC(c1ccco1)C2 (configuration not stated)	none (no result: FN deposit inh)
COCC(=O)Nc1ccc2c(c1)OC[C@H](C)N(Cc1cccc(F)c1)C[C@H](C)[C@@H](OC)CN(C)C2=O	none (no result: ABHD5 PLIN5 PPI, APOBEC3A inh, A3G deaminase)
COCCCNC(=O)C[C@H]1C[C@H](C(=O)N2CCOCC2)[C@@]2(CCC3CCCC3)c3[nH]c4cc(-c5ccco5)ccc4c3CCN2C1=O	none (no result: FN deposit inh)
O=C(Nc1ccc(S(=O)(=O)N2CCCC2)cc1)C1CC(=O)N(c2ccccc2)C1 (configuration not stated)	APOBEC3A inh 72 | APOBEC3A confirm inactive
CC(=O)N1[C@H](CO)[C@H](c2ccc(C3=CCCCC3)cc2)[C@@H]1CNC(=O)CC1CC1	none (no result: ABHD5 PLIN5 PPI, APOBEC3A inh, A3G deaminase)
CC(C)(C)N(Cc1ccccc1)C(=O)CN1C(=O)c2ccccc2S1(=O)=O	APOBEC3A inh 45.1 | APOBEC3A confirm 37.6 | UDG A3A counter inactive
Cc1cc(C)[n+](C)n1CC(O)Cn1c2ccccc2c2ccccc21 (configuration not stated)	APOBEC3A inh 45 | APOBEC3A confirm 76 | UDG A3A counter inactive
C[C@H](CO)N1C[C@H](C)[C@@H](CN(C)S(=O)(=O)c2ccccc2F)OCc2ccccc2-c2ccccc2C1=O	none (no result: ABHD5 PLIN5 PPI, APOBEC3A inh, A3G deaminase)
CC1CCC/C(=N/NC(=O)c2ccccc2-n2cccc2)C1 (configuration not stated)	APOBEC3A inh 53.3 | APOBEC3A confirm 12.7 | UDG A3A counter inactive
O=C(N/N=C/c1cccc(OCc2ccccc2)c1)c1cccs1	none
C[n+]1ccccc1N1CCN(c2ccccc2Cl)CC1	APOBEC3A inh 60.2 | APOBEC3A confirm inactive
C[n+]1cccc(C(=O)NCC2CCCO2)c1 (configuration not stated)	APOBEC3A inh 79 | APOBEC3A confirm 75 | UDG A3A counter inactive
CCOc1ccccc1OCCC(=O)OCC(=O)Nc1c(C)cc(C)cc1C	APOBEC3A inh 62 | APOBEC3A confirm inactive
Cc1ccc2c(c1)N(C)/C(=C/c1cccc[n+]1CCO)S2	APOBEC3A inh 48 | APOBEC3A confirm 83 | UDG A3A counter inactive
CO[C@H]1CN(C)C(=O)c2ccc(NC(=O)Cc3ccccc3)cc2OC[C@H](C)N(C(=O)c2ccccc2F)C[C@H]1C	none (no result: ABHD5 PLIN5 PPI, APOBEC3A inh, A3G deaminase)
C[N+]1(CN2C(=O)C3C4C=CC(C4)C3C2=O)CCCCC1 (configuration not stated)	APOBEC3A inh 68 | APOBEC3A confirm 68 | UDG A3A counter inactive
CCN(CC(=O)Nc1cc(Cl)ccc1C)C(=O)c1cc([N+](=O)[O-])ccc1N1CCOCC1	APOBEC3A inh 80 | APOBEC3A confirm inactive
CC1CC(OCC(O)C[N+]2(C)CCOCC2)CC(C)(C)C1 (configuration not stated)	APOBEC3A inh 62.1 | APOBEC3A confirm 69.4 | UDG A3A counter inactive
COc1cc(/C=C/c2cccc[n+]2C)ccc1OCC(=O)Nc1cccc(Cl)c1	APOBEC3A inh 80.8 | APOBEC3A confirm 75.2 | UDG A3A counter inactive
Cc1onc(-c2ccccc2Cl)c1C(=O)Nc1ccc(Cl)cn1	APOBEC3A inh 60 | APOBEC3A confirm inactive
Cc1ccc(S(=O)(=O)N(CCC(=O)N2CCOCC2)c2ccccc2)cc1	APOBEC3A inh 61.8 | APOBEC3A confirm inactive
COc1ccc(S(=O)(=O)N(C)C[C@H]2Oc3ccc(NC(=O)Nc4cccc5ccccc45)cc3C(=O)N([C@H](C)CO)C[C@H]2C)cc1	none (no result: ABHD5 PLIN5 PPI, APOBEC3A inh, A3G deaminase)
CN1C(=O)c2cc(NC(=O)c3cnccn3)ccc2OC[C@@H]2O[C@@H](CC(=O)NCC3CC3)CC[C@H]21	none (no result: ABHD5 PLIN5 PPI, APOBEC3A inh, A3G deaminase)
C[C@H]1CN([C@@H](C)CO)C(=O)CCCn2nncc2CO[C@@H]1CN(C)C(=O)CCCN(C)C	none (no result: ABHD5 PLIN5 PPI, APOBEC3A inh, A3G deaminase)
CO[C@H]1CN(C)C(=O)c2ccc(NS(=O)(=O)c3cn(C)cn3)cc2OC[C@H](C)N(CCC(F)(F)F)C[C@@H]1C	none (no result: ABHD5 PLIN5 PPI, APOBEC3A inh, A3G deaminase)
CNC(=O)/C(C#N)=C\c1ccc(CNS(=O)(=O)c2ccc(Cl)cc2)o1	APOBEC3A inh 71.0 | APOBEC3A confirm 77.2 | UDG A3A counter inactive
C=CCn1c(SCc2nc3ccccc3nc2C)nnc1-c1ccoc1C	APOBEC3A inh 44.6 | APOBEC3A confirm inactive | UDG A3A counter inactive
Cc1ccc2nc(C)c3c(c2c1)COC3	APOBEC3A inh 62 | APOBEC3A confirm inactive | UDG A3A counter inactive
O=c1oc(-c2ccccc2)nc2sc3c(c12)CCC3	APOBEC3A inh 56 | APOBEC3A confirm 35 | UDG A3A counter inactive
COc1ccc2[nH]c(=O)c(CN(C(=O)c3ccco3)C(C)C)cc2c1	APOBEC3A inh 56 | APOBEC3A confirm 61 | UDG A3A counter inactive
CCc1nn(CCCC(=O)N2CCN(c3ccc(OC)cc3)CC2)c(=O)c2cc3occc3n12	none
Nc1ccc2oc(CCc3ccccc3)nc2c1	APOBEC3A inh 59.7 (no result: FN deposit inh) | APOBEC3A confirm inactive | UDG A3A counter inactive
CC(=O)Nc1ccc2c(c1)CC(=O)N(C)C[C@H](C)[C@@H](CN(C)C(=O)NC(C)C)O2	none (no result: ABHD5 PLIN5 PPI, APOBEC3A inh, A3G deaminase)
CCCCn1c2c(c(=N)c3ccccc31)CCC2	APOBEC3A inh 88 | APOBEC3A confirm 41 | UDG A3A counter inactive
COc1ccc(C(=O)NCC(=O)OCCCOC(=O)CNC(=O)c2ccc(OC)c(OC)c2)cc1OC	APOBEC3A inh 42 | APOBEC3A confirm inactive
